Experimental data pooled from the literature.
Protocols differ between the studies behind these lines.
Target: Substance-P receptor (TACR1, Homo sapiens, UniProt P25103)

CCCCCCCCCCCC(=O)OC[C@@H](COP(=O)(O)OCCNC(=O)c1ccc(Cn2c(=O)[nH]c3c(N)nc(OCCOC)nc32)cc1)OC(=O)CCCCCCCCCCC has an inhibition of 23% (ligand displacement; radioligand; 10 µM).
For CN(CCN1CCC(OC(=O)Nc2ccccc2-c2ccccc2)CC1)C(=O)c1ccc(CN2CCC(C(N)=O)CC2)cc1, the inhibition was -6% (ligand displacement; radioligand; 1 µM).
C[C@H](C(=O)N[C@H]1COc2ccccc2[C@@H]1S(C)(=O)=O)c1ccc(F)cc1 has an inhibition of 11% (cell-free assay; 10 µM).
The inhibition of COc1ccc(S(=O)(=O)N2CCCCC2)cc1C is reported as under 30% (ligand displacement; radioligand; 10 µM).
With CC(C)Cn1cnc2c(N)nc3ccccc3c21 the inhibition was -8% (ligand displacement; radioligand; 10 µM).
The inhibition of COc1ccc(C(=O)NCc2cc(C(C)C)no2)cc1OC1CCN(C)CC1 is reported as 22% (ligand displacement; radioligand; 10 µM).
With O=C(Nc1cccnn1)N1CCN([C@@H]2CCOc3cc(C(F)(F)F)ccc32)CC1 the inhibition was 38% (ligand displacement; 20 µM).
CC(C)N1CCC[C@H]1CNC(=O)c1cn(C2CCCC2)c(=O)c2c1c1ccccc1n2C gave an inhibition of 23% (ligand displacement; radioligand; 10 µM).
c1ccc(C(NCCNC(c2ccccc2)c2ccccc2)c2ccccc2)cc1 has an inhibition of 49% (cell-free assay; 10 µM).
